In ChEMBL document CHEMBL1132562, “Ajoene is an inhibitor and subversive substrate of human glutathione reductase and Trypanosoma cruzi trypanothione reductase: crystallographic, kinetic, and spectroscopic studies” (J Med Chem, 1999):
Active and inactive are the calls of the source. The rule behind the calls is not given here.

Tests used:
[1] = target: T1, Glutathione reductase, mitochondrial (Homo sapiens) (UniProt P00390); assay: Kcat value determined against human Glutathione reductase (GR) by reduction of cytochrome c
T1 sequence (whole entry): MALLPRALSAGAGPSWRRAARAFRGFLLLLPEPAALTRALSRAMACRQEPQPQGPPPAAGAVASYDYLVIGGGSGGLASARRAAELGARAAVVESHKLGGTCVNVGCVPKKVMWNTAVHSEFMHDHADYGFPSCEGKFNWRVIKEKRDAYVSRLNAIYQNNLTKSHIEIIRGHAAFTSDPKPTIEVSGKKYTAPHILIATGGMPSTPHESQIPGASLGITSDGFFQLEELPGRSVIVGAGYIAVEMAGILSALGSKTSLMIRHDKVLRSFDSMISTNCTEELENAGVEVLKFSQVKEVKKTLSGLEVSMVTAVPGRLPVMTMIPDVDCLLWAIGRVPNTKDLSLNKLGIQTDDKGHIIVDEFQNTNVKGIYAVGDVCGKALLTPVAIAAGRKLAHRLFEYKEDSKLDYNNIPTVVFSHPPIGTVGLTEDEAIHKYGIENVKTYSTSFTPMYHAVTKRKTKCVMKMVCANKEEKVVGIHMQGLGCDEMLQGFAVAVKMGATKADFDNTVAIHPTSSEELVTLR
Outline: (§1)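 1–2 U human GR preincubated 2 min at 25 °C with 200 μM NADPH and 25 μM horse heart cytochrome c in assay buffer, pH 7.5. Reaction started with 200 μM ajoene or DATS. Cytochrome c reduction followed at 550 nm (ε 19.1 mM⁻¹ cm⁻¹). Controls without enzyme. Superoxide tested by adding superoxide dismutase.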

[2] = target: T1, Glutathione reductase, mitochondrial (Homo sapiens); assay: kcat/Km value determined against human Glutathione reductase (GR)
Outline: (§2)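 Recombinant human glutathione reductase in GR assay buffer (phosphate, 200 mM KCl, 1 mM EDTA, pH 6.9) at 25 °C with 150 μM NADPH and ajoene or DATS as substrate. NADPH consumption read at 340 nm. Where GSH is present, it is added to the mixture. Controls held NADPH and enzyme only (intrinsic oxidase activity).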

[3] = target: T1, Glutathione reductase, mitochondrial (Homo sapiens); assay: kcat/Km value determined against human Glutathione reductase (GR) by oxidation of NADPH; outline: as §2
[4] = target: T1, Glutathione reductase, mitochondrial (Homo sapiens); assay: Percent inhibition of 0.3 uM (Z)-ajoene in the absence of NADPH for 15 min at 37 C; NI=No Inhibition
Outline: (§3)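 GR (0.4–1.0 U in 200 μL; 0.3 μM) incubated at 37 °C in GR assay buffer, pH 6.9, with 200 μM NADPH (or without) and 12.5–200 μM ajoene. Ethanol replaced inhibitor in controls. 2-μL aliquots taken over time were assayed for remaining activity in a standard GR assay: 100 μM NADPH, 1 mM GSSG, 340 nm, 25 °C.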

[5] = target: T1, Glutathione reductase, mitochondrial (Homo sapiens); assay: Percent inhibition of 0.3 uM (Z)-ajoene in the presence of NADPH for 15 min at 37 C; outline: as §3
[6] = target: T1, Glutathione reductase, mitochondrial (Homo sapiens); assay: Kcat value determined against human Glutathione reductase (GR) by oxidation of NADPH; outline: as §2
[7] = target: Trypanothione reductase (Trypanosoma cruzi) (UniProt P28593); assay: Kcat value determined against Trypanothione reductase (TR) by oxidation of NADPH
Outline: (§4)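 T. cruzi trypanothione reductase, recombinant, with NADPH and ajoene as substrate in TR assay buffer (40 mM Hepes, 1 mM EDTA, pH 7.5) at 25 °C. NADPH oxidation followed as absorbance decrease at 340 nm. Controls held only NADPH and enzyme, giving the intrinsic oxidase activity.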

[8] = target: Trypanothione reductase (Trypanosoma cruzi) (UniProt P28593); assay: kcat/Km value determined against Trypanothione reductase (TR); outline: as §4
[9] = target: Trypanothione reductase (Trypanosoma cruzi) (UniProt P28593); assay: kcat/Km value determined against Trypanothione reductase (TR) by oxidation of NADPH; outline: as §4
[10] = target: Trypanothione reductase (Trypanosoma cruzi) (UniProt P28593); assay: Percent inhibition of Trypanothione reductase (TR) with 200 uM (Z)-ajoene in the presence of NADPH at 37 C
Outline: (§5)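 T. cruzi TR (0.4–1.0 U in 200 μL) incubated at 37 °C with 200 μM NADPH and 200 μM ajoene for up to 60 min. Aliquots assayed for residual activity: 100 μM NADPH, 120 μM trypanothione disulfide, Hepes pH 7.5, 340 nm decrease.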

[11] = target: T1, Glutathione reductase, mitochondrial (Homo sapiens); assay: Kcat value determined against human Glutathione reductase (GR) by reduction of cytochrome c in the presence of GSH; outline: as §1
[12] = target: T1, Glutathione reductase, mitochondrial (Homo sapiens); assay: Percent inhibition of 0.3 uM (E)-ajoene in the absence of NADPH for 15 min at 37 C; NI=No Inhibition; outline: as §3
[13] = target: T1, Glutathione reductase, mitochondrial (Homo sapiens); assay: Percent inhibition of 0.3 uM (E)-ajoene in the presence of NADPH for 15 min at 37 C; outline: as §3
[14] = target: T1, Glutathione reductase, mitochondrial (Homo sapiens); assay: Kcat value determined against human Glutathione reductase (GR) by oxidation of NADPH in the presence of GSH; outline: as §2
[15] = target: Trypanothione reductase (Trypanosoma cruzi) (UniProt P28593); assay: Percent inhibition of Trypanothione reductase (TR) with 200 uM (E)-ajoene in the presence of NADPH at 37 C; outline: as §5

Chain of Trypanothione reductase (Trypanosoma cruzi) (P28593 whole entry, looked up): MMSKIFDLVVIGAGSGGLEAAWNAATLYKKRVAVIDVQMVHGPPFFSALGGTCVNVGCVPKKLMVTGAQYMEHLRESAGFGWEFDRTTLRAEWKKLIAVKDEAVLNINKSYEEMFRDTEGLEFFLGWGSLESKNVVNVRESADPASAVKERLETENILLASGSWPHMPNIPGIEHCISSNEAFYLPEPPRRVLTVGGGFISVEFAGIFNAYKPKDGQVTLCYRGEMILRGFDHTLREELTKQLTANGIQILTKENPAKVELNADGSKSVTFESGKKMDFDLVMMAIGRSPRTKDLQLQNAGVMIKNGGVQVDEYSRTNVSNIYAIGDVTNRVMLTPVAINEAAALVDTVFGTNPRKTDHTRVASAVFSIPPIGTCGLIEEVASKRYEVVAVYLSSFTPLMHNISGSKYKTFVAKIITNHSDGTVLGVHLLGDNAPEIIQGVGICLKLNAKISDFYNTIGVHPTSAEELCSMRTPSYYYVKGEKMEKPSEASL

| Compound | k cat [1] [s⁻¹] | k cat/Km [2] [M⁻¹ s⁻¹] | k cat/Km [3] [M⁻¹ s⁻¹] | inhibition [4] | inhibition [5] [%] | k cat [6] [s⁻¹] | k cat [7] [s⁻¹] | k cat/Km [8] [M⁻¹ s⁻¹] | k cat/Km [9] [M⁻¹ s⁻¹] | inhibition [10] [%] | k cat [11] [s⁻¹] | inhibition [12] | inhibition [13] [%] | k cat [14] [s⁻¹] | inhibition [15] [%] |
| --- | --- | --- | --- | --- | --- | --- | --- | --- | --- | --- | --- | --- | --- | --- | --- |
| C=CCSS/C=C\C[S+]([O-])CC=C (centres undefined) | 0.06 | 6800 | 6840 | inactive | 50 | 2.6 | 0.67 | 340 | 335 | 40 | – | – | – | – | – |
| C=CCSS/C=C/C[S+]([O-])CC=C (centres undefined) | 0.1 | 680 | 425 | – | – | 0.34 | 0.67 | 340 | 335 | – | 0.32 | inactive | 50 | 1.47 | 50 |
| C=CCSSSCC=C | – | – | 1000 | – | – | 0.16 | – | – | – | – | – | – | – | – | – |
